Results published in ChEMBL document CHEMBL4834402, “Discovery of TAK-981, a First-in-Class Inhibitor of SUMO-Activating Enzyme for the Treatment of Cancer” (J Med Chem, 2021).

Key:
SUMO-activating enzyme [1] = target: T1, SUMO-activating enzyme (Homo sapiens, UniProt Q9UBT2); test: Inhibition of recombinant SAE (unknown origin) assessed as reduction in transfer of SUMO1 to UBC9 using SUMO1 as a substrate in presence of ATP at Km concentration by HTRF assay; type: protein-complex assay
Method in brief: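 HTRF transthiolation assay measuring transfer of SUMO1 to UBC9, the E2 for SAE.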

[2] = Inhibition of recombinant UAE (unknown origin) in presence of ATP at Km concentration by HTRF assay; parameters: species or system Homo sapiens
NEDD8 activating enzyme = target: T2, NEDD8 activating enzyme (Homo sapiens, UniProt Q8TBC4); test: Inhibition of recombinant NAE (unknown origin) in presence of ATP at Km concentration by HTRF assay; type: protein-complex assay
T2 sequence (Q8TBC4 whole entry): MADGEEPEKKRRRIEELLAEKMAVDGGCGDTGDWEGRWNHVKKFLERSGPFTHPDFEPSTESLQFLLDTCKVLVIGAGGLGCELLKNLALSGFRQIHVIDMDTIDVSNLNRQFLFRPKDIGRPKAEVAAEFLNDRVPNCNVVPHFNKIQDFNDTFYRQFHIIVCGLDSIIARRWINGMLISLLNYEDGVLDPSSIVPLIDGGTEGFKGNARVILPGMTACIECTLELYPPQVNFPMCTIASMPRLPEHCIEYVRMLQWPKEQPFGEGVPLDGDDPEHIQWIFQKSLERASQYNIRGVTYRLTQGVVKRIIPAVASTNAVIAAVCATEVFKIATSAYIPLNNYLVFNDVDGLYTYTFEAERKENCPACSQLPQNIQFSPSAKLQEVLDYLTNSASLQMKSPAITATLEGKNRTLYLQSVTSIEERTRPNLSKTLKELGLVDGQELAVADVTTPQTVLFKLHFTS
T2 sequence (Q13564 whole entry): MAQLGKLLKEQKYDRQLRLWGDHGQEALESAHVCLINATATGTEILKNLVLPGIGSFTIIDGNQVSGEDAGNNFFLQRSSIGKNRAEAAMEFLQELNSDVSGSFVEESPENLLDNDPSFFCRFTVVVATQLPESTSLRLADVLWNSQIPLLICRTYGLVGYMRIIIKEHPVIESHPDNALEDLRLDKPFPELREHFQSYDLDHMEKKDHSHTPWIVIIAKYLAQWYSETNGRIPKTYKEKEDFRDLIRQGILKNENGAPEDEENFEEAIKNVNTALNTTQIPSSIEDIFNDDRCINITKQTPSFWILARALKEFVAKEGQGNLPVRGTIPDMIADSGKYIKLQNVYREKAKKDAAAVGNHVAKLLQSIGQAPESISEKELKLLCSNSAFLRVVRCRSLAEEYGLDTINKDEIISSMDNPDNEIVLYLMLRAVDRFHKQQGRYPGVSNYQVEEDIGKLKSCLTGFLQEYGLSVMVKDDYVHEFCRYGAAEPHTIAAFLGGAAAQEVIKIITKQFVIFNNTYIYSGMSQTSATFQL

SUMO-activating enzyme [3] = target: T1, SUMO-activating enzyme; test: Inhibition of SAE in human HCT116 cells assessed as reduction in redistribution of SUMO2/3 proteins from nucleus to cytosol incubated for 4 hrs by immunofluorescence assay; type: cell-based, HCT-116
Method in brief: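 HCT-116 cells exposed to compound across a concentration range for 4 h, then stained with anti-SUMO2/3 monoclonal antibody. Automated imaging scored the nuclear (inner) to cytoplasmic (outer) SUMO2/3 ratio. IC50 taken from the dose response.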

T1 sequence (Q9UBE0 whole entry): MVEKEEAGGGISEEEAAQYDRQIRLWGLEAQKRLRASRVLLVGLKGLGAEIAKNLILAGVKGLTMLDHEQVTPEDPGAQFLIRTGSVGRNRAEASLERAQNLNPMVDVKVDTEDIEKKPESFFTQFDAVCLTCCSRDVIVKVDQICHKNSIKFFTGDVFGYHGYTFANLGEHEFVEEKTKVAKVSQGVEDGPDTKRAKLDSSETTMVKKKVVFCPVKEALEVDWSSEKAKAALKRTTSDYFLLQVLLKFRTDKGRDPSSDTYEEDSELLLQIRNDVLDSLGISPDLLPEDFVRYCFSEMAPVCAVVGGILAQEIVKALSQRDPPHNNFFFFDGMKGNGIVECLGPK
T1 sequence (Q9UBT2 whole entry): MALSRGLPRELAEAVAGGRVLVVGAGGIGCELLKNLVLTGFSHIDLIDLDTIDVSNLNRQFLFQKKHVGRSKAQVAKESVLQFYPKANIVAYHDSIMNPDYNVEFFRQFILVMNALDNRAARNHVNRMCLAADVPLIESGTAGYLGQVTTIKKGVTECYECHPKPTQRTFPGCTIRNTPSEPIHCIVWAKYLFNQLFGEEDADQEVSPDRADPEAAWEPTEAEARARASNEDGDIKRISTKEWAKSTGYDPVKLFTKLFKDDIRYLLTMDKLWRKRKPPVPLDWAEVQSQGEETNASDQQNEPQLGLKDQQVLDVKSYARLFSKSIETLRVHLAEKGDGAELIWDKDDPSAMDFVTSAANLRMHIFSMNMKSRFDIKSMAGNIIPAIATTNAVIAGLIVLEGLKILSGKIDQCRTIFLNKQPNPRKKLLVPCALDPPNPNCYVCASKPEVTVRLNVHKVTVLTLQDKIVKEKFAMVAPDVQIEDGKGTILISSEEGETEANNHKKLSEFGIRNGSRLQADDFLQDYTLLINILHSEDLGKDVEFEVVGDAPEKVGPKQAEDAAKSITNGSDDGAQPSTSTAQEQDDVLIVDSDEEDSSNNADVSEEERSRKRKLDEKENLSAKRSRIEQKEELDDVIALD

Compound | IC50 [2] [nM] | IC50 (NEDD8 activating enzyme) [nM] | IC50 (SUMO-activating enzyme [1]) [nM] | IC50 (SUMO-activating enzyme [3]) [nM]
NS(=O)(=O)OC[C@H]1C[C@@H](Nc2ncncc2C(=O)c2ccn(Cc3ccc(Cl)cc3)n2)C[C@@H]1O | > 1000 | > 1000 | 5.1 | 1880
CNC(c1cccc(Cl)c1)c1csc(C(=O)c2cncnc2N[C@@H]2C[C@H](COS(N)(=O)=O)[C@@H](O)C2)c1 (stereo partly drawn) | > 1000 | 956 | 3.7 | 436
NS(=O)(=O)OC[C@H]1C[C@@H](Nc2ncncc2C(=O)c2ccn(Cc3cccc(Br)n3)n2)C[C@@H]1O | > 1000 | 581 | 0.7 | 49
NS(=O)(=O)OC[C@H]1C[C@@H](Nc2ncncc2C(=O)c2ccn(Cc3ccc(Cl)s3)n2)C[C@@H]1O | > 1000 | 353 | 2 | 228
NS(=O)(=O)OC[C@H]1C[C@@H](Nc2ncncc2C(=O)c2ccn(Cc3ccccc3)n2)[C@@H](O)[C@@H]1O | > 1000 | 748 | 27 | 1530
NC(c1cccc(Cl)c1)c1csc(C(=O)c2cncnc2N[C@@H]2C[C@H](COS(N)(=O)=O)[C@@H](O)C2)c1 (stereo in doubt; 32) | > 1000 | 328 | 1.5 | 1030
NS(=O)(=O)OC[C@H]1C[C@@H](Nc2ncncc2C(=O)c2ccn(Cc3cccc(C(F)(F)F)c3)n2)C[C@@H]1O | > 1000 | 695 | 1.1 | 39
NS(=O)(=O)OC[C@H]1C[C@@H](Nc2ncncc2C(=O)c2cc(C3OCc4ccc(Cl)cc43)c(Cl)s2)C[C@@H]1O (stereo partly drawn) | > 1000 | > 1000 | 3 | 163
NS(=O)(=O)OC[C@H]1C[C@@H](Nc2ncncc2C(=O)c2cc(C3NCc4ccc(Cl)cc43)cs2)C[C@@H]1O (stereo partly drawn) | > 1000 | > 1000 | 1.6 | 312
NS(=O)(=O)OC[C@H]1C[C@@H](Nc2ncncc2C(=O)c2ccn(Cc3ccc(Cl)o3)n2)C[C@@H]1O | > 1000 | 435 | 1.1 | 33
CN1CCc2ccc(Cl)cc2C1c1csc(C(=O)c2cncnc2N[C@@H]2C[C@H](COS(N)(=O)=O)[C@@H](O)C2)c1 (stereo partly drawn) | > 1000 | > 1000 | 2.5 | 638
NS(=O)(=O)OC[C@H]1C[C@@H](Nc2ncncc2C(=O)c2ccn(Cc3cccc(Cl)n3)n2)C[C@@H]1O | > 1000 | 478 | 1 | 66
N#Cc1sc(C(=O)c2cncnc2N[C@@H]2C[C@H](COS(N)(=O)=O)[C@@H](O)C2)cc1Cc1cccc(Cl)c1 | > 1000 | > 1000 | 19 | 6260
Cc1cccc(Cn2ccc(C(=O)c3cncnc3N[C@@H]3C[C@H](COS(N)(=O)=O)[C@@H](O)C3)n2)c1 | > 1000 | 308 | 1.7 | 29
NS(=O)(=O)OC[C@H]1C[C@@H](Nc2ncncc2C(=O)c2ccn(Cc3ccccc3)n2)[C@H](F)[C@@H]1O | > 1000 | 334 | 3.8 | 517
NS(=O)(=O)OC[C@@H]1C[C@@H](Nc2ncncc2C(=O)c2ccn(Cc3ccccc3)n2)C[C@@H]1O | > 1000 | 806 | 22 | > 1000
NS(=O)(=O)OC[C@H]1C[C@@H](Nc2ncncc2C(=O)c2ccn(Cc3ccccc3)n2)C(F)(F)[C@@H]1O | > 1000 | > 1000 | 3.9 | 249
Cc1sc(C(=O)c2cncnc2N[C@@H]2C[C@H](COS(N)(=O)=O)[C@@H](O)C2)cc1[C@H]1NCCc2ccc(Cl)cc21 | > 1000 | 554 | 30 | 399
NS(=O)(=O)OC[C@H]1C[C@@H](Nc2ncncc2C(=O)c2ccn(Cc3cccc(OC(F)(F)F)c3)n2)C[C@@H]1O | > 1000 | > 1000 | 2.1 | 78
CN(C)C(c1cccc(Cl)c1)c1csc(C(=O)c2cncnc2N[C@@H]2C[C@H](COS(N)(=O)=O)[C@@H](O)C2)c1 (stereo partly drawn) | > 1000 | > 1000 | 25 | 4170
NS(=O)(=O)OC[C@H]1C[C@@H](Nc2ncncc2C(=O)c2ccn(Cc3cccc(F)c3)n2)C[C@@H]1O | > 1000 | 357 | 2.9 | 515
NS(=O)(=O)OC[C@H]1C[C@@H](Nc2ncncc2C(=O)c2ccn(Cc3ccccc3)n2)[C@@H](F)[C@@H]1O | 492 | 688 | 2.3 | 260

Continued by falling IC50 (NEDD8 activating enzyme), values first:

IC50 [2] [nM] | IC50 (NEDD8 activating enzyme) [nM] | Compound | IC50 (SUMO-activating enzyme [1]) [nM] | IC50 (SUMO-activating enzyme [3]) [nM]
> 1000 | 304 | C#Cc1cccc(Cn2ccc(C(=O)c3cncnc3N[C@@H]3C[C@H](COS(N)(=O)=O)[C@@H](O)C3)n2)c1 | 1.1 | 22
> 1000 | 276 | NS(=O)(=O)OC[C@H]1C[C@@H](Nc2ncncc2C(=O)c2ccn(CC3CCCCC3)n2)C[C@@H]1O | 8.2 | 1610
> 1000 | 267 | NS(=O)(=O)OC[C@H]1C[C@@H](Nc2ncncc2C(=O)c2ccc(Cc3cccc(Br)c3)o2)C[C@@H]1O | – | –
> 1000 | 265 | NS(=O)(=O)OC[C@H]1C[C@@H](Nc2ncncc2C(=O)c2cc(C3OCCc4c(Cl)cccc43)cs2)C[C@@H]1O (stereo partly drawn) | 1.7 | 76
> 1000 | 242 | NS(=O)(=O)OC[C@H]1C[C@@H](Nc2ncncc2C(=O)c2ccn(Cc3cccc(Cl)c3)n2)C[C@@H]1O | 0.7 | 20
> 1000 | 215 | NS(=O)(=O)OC[C@H]1C[C@@H](Nc2ncncc2C(=O)c2ccn(Cc3ccccc3Cl)n2)C[C@@H]1O | 3.2 | 332
> 1000 | 122 | NS(=O)(=O)OC[C@H]1C[C@@H](Nc2ncncc2C(=O)c2cnn(Cc3ccccc3)c2)C[C@@H]1O | 6.3 | 2940
> 1000 | 91 | NS(=O)(=O)OC[C@H]1C[C@@H](Nc2ncncc2C(=O)c2cc(Cc3cccc(Br)c3)cs2)C[C@@H]1O | – | –
– | 87 | Cc1sc(C(=O)c2cncnc2N[C@@H]2C[C@H](COS(N)(=O)=O)[C@@H](O)C2)cc1C1OCCc2ccc(Cl)cc21 (stereo in doubt; 47) | 11 | 3880
> 1000 | 64 | NS(=O)(=O)OC[C@H]1C[C@@H](Nc2ncncc2C(=O)c2cc(Cc3cccc(Cl)c3)cs2)C[C@@H]1O | – | –
468 | 32 | NS(=O)(=O)OC[C@H]1C[C@@H](Nc2ncncc2C(=O)c2ccn(-c3ccccc3)n2)C[C@@H]1O | 67 | > 1000
> 1000 | 23 | NS(=O)(=O)OC[C@H]1C[C@@H](Nc2ncncc2C(=O)c2ccn(Cc3ccccc3)c2)C[C@@H]1O | 1.7 | 30
> 1000 | 10 | NS(=O)(=O)OC[C@H]1C[C@@H](Nc2ncncc2C(=O)c2ccn(Cc3cccc(Br)c3)c2)C[C@@H]1O | 0.6 | 14
